Compound activity as filed in PubChem BioAssay.
HNF4A DNA FP: change in binding of human HNF4A to DNA, primary screen, biochemical, fluorescence polarization, FITC-DNA | Hepatocyte nuclear factor 4-alpha (Homo sapiens), P41235 | 1 h | activity change, % at 10 µM | hit rate 0.3% among 360,000 | AID 1224865, 2016; in the data active means activity change above about 30%, passing the limit was not always enough
Target sequence (P41235 whole entry, looked up): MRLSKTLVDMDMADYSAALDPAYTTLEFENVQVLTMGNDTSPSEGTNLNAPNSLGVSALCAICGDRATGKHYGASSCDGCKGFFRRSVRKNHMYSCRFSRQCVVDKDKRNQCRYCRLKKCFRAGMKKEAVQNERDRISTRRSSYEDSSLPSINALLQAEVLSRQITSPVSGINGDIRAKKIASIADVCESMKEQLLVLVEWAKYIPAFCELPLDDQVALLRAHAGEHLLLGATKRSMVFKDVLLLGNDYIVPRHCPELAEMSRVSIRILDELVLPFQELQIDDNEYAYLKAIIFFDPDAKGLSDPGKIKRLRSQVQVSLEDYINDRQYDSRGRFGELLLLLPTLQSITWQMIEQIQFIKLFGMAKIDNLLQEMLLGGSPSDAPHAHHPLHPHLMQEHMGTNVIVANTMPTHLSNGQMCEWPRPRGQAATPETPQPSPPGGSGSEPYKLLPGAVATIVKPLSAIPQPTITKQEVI
Bfl-1 A1 inh: caspase 3/7 activation in MEF A1-2A-BIM cells, primary screen, A1 inhibitor project, cell-based, luminescence, HTS. hit rate 0.066% among 330,000. Caspase-Glo 3/7 luminescence, 3 h; percent of clofoctol response, vehicle zero. caspase activation, % (test concentration not listed). AID 2462, 2010;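 active means over half of replicate activation scores above 10%, or exactly half above 10 with the replicate mean above 10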
LANA-H2A inh: blockers of LANA interaction with H2A/H2B – biochemical, FP readout, HTS, primary screen; cell-free LANA-H2A/H2B peptide, fluorescence polarization; Protein LANA1 (Human herpesvirus 8 type P (isolate GK18)), Q9QR71; hit rate 0.6% among 320,000; AID 2629, 2010; inhibition, % (test concentration not listed); in the data active means inhibition mostly above about 10%, no sharp cut-off; inactive means mostly below about 6.7%
EBNA-1 inhibitor: EBNA-1 DNA-binding inhibitors, primary screen, biochemical, fluorescence polarization; inhibition, % at 14.8 µM; AID 1950, 2009; hit rate 0.34% among 300,000; in the data active means inhibition above about 28%
ZTA DNA inh: blocks Epstein-Barr virus ZTA, an EBNA-1 counter-screen; P03206; ZTA-DNA binding, fluorescence polarization; inhibition, % at 11 µM; hit rate 0.15% among 320,000; in the data active means inhibition above about 33%
Target sequence (P03206 whole entry, looked up): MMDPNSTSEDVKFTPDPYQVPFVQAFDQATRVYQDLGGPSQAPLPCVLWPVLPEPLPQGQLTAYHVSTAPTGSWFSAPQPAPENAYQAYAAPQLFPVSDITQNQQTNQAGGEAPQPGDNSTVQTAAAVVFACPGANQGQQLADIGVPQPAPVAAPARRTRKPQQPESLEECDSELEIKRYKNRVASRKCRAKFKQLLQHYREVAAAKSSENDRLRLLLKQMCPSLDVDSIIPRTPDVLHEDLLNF
CSN inh: inhibitors of CSN-mediated cullin deneddylation, primary screen, biochemical, fluorescence polarization, uHTS; COP9 signalosome complex subunit 5 (Homo sapiens), Q92905; Purified CSN, SCF-Nedd8-OG deneddylation; hit rate 0.38% among 360,000; inhibition, % at 12.5 µM;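 active means pattern-corrected inhibition above about 35%, with an unprinted fluorescence ratio check between 0.5 and 1.5, limit read from the data, passing the limit was not always enough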
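Assay system: purified human Csn5 enzyme expressed in HEK293T cells; measure: % inhibition; also added: SCFSkp2-Nedd8OG substrate at 10 nM final; technique: fluorescence polarization; times: reaction 90 min, room temperature; medium: Tris buffer pH 7.5, NaCl, DTT, Tween-20, trehalose, ovalbumin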
Each line names hits and unclear results; the compound was inactive in the other large screens. The list is not random: actives were taken first. Their share in the collection is about 1.5%.

O=C1NC2(Nc3ccccc31)C(=O)Nc1ccccc12 (stereo not drawn)	none
COc1ccc(S(=O)(=O)Nc2ccccc2C(=O)NCc2cccnc2)cc1OC	none
Cc1ccc(-c2cc(C(=O)N/N=C/c3cccnc3)c3ccccc3n2)cc1C	none
CC(=O)NNC(=O)c1cc2c3ccccc3n(C)c2s1	none
CN(C)c1ccc(/C=C/C(=O)c2ccc(O)cc2)cc1	none (no result: Bfl-1 A1 inh, LANA-H2A inh, EBNA-1 inhibitor, ZTA DNA inh)
CC(Oc1cccc(Cl)c1)c1ccnc2nc(/N=C/N(C)C)nn12 (stereo not drawn)	LANA-H2A inh 112.2
Cc1ccc(S(=O)(=O)N(CC(=O)NCc2ccc(F)cc2)C(=O)N2CCN(C)CC2)cc1	none
CC[C@@H]1C/C=C\Cc2ccccc2[C@@H](C(=O)C[C@H](O)CC(C)=O)OC1=O	LANA-H2A inh active (no result: EBNA-1 inhibitor, ZTA DNA inh)
CCOC(=O)C(=CNc1ccc2c(c1)c1ccccc1n2CC)C(=O)OCC	HNF4A DNA FP 36
COc1cc(C(=O)Nc2ccc(NC(=O)C(C)C)nc2)cc(OC)c1OC	LANA-H2A inh 15.4
Cc1c(C)n2c(SCC(=O)NCc3ccc4c(c3)OCO4)nnc2[nH]c1=O	CSN inh 51.6
O=C(NCC1OCCc2ccccc21)c1ccc(NC(=O)c2ccc(Cl)cc2)cc1 (stereo not drawn)	EBNA-1 inhibitor 32
CC(=O)Nc1ccc(C(=O)CN2CCN(c3ccccc3)CC2)cc1	CSN inh 100
COc1ccccc1NC(=O)c1cc2ccc(O)cc2o/c1=N\O	none
Cc1ccccc1C(=O)NN1C(=O)CSC1=S	none
Cc1c(CCOC(=O)CC23CC4CC(CC(C4)C2)C3)sc[n+]1CC(=O)c1ccccc1	none
Cc1ccc(N(CC(=O)NCc2ccc(F)cc2)C(=O)CCC(=O)Nc2ccccn2)cc1C	LANA-H2A inh 26
Cc1nc(C(=O)Nc2ccccc2Cl)cc2c1[nH]c1ccccc12	LANA-H2A inh 8.3
Oc1cccc2ccc(/C=C/c3cccs3)nc12	LANA-H2A inh 13
CCOC(=O)COc1cc(=O)n(CC)c2ccccc12	CSN inh 108
Cc1cc(C)cc(S(=O)(=O)c2cnc3ccccc3n2)c1	LANA-H2A inh 14
NS(=O)(=O)c1ccc2nc(NC(=O)Nc3ccc(F)cc3)sc2c1	HNF4A DNA FP 42.9
CCCN1C[C@@H](C)[C@@H](OC)CN(C)C(=O)c2ccc(NC(=O)c3cccc(F)c3)cc2OC[C@H]1C	none (no result: Bfl-1 A1 inh, LANA-H2A inh, EBNA-1 inhibitor, ZTA DNA inh)
CC(=O)[C@]1(O)Cc2c(O)c3c(c(O)c2[C@@H](O[C@H]2C[C@H](N)[C@H](O)[C@H](C)O2)C1)C(=O)c1ccccc1C3=O	Bfl-1 A1 inh inconclusive, LANA-H2A inh 49.0 (no result: HNF4A DNA FP, CSN inh)
CC[C@@H]1C/C=C\Cc2ccccc2[C@H](C(=O)C[C@H](O)CC(C)=O)OC1=O	none (no result: EBNA-1 inhibitor, ZTA DNA inh)
Cc1ccc(S(=O)(=O)N2CCN(C(=O)CC(C)n3cncn3)CC2)cc1C (stereo not drawn)	LANA-H2A inh 25.2
Cc1ccc(NC(=O)C(c2ccccc2)N(C)C)cc1Cl (stereo not drawn)	LANA-H2A inh 12
COCCn1c(C(C)C)nc2ccccc21	none
C#CCOCCOCCOCCNc1nc(N2CCN(C(=O)CCCCCCCCCCNC(=O)[C@H](CCCCN)n3cc(C[C@@H](C)CC)nn3)CC2)nc(N2CCN(C(=O)CCCCCCCCCCNC(=O)[C@H](CCCCN)n3cc(C[C@@H](C)CC)nn3)CC2)n1	ZTA DNA inh 91.0, CSN inh 106.1
CCn1c(O)c(/C=N/NC(=O)c2ccncc2)c(=O)n(CC)c1=S	HNF4A DNA FP 78 (no result: Bfl-1 A1 inh, LANA-H2A inh, EBNA-1 inhibitor, ZTA DNA inh)
Cc1nnsc1C(=O)Nc1ccc(S(=O)(=O)N2CCCCC2)cc1	none
CSC1=NSC2=NC(=O)/C(=C\c3coc4ccccc4c3=O)C(=N)N12	none
O=C(c1c[nH]c2ccccc12)N1CCOCC1	LANA-H2A inh 39.7
O=C(COC(=O)[C@@H]1CC(O)CN1S(=O)(=O)c1ccc2c(c1)OCCO2)Nc1cc(F)ccc1F (stereo partly drawn)	none (no result: EBNA-1 inhibitor, ZTA DNA inh)
CC(NC(=O)COC(=O)CCN1C(=O)C2CC=CCC2C1=O)c1ccc(Br)cc1 (stereo not drawn)	none (no result: EBNA-1 inhibitor)
CCc1ccccc1NC(=O)CN1CCN(C(=O)CNC(=O)c2ccccc2F)CC1	LANA-H2A inh active (no result: EBNA-1 inhibitor)
Cc1cccc(N(CC(=O)N/N=C/c2ccc(C(=O)O)cc2)S(=O)(=O)c2ccccc2)c1C	none
O=C(/C=C/Nc1ccccc1)c1ccccc1	none
CCN/C=C(\C#N)S(=O)(=O)c1ccc(Br)cc1	CSN inh 100
N#Cc1ccccc1S(=O)(=O)N1CCN(C(=O)CN2C(=O)NC3(CCCC3)C2=O)CC1	none
Clc1ccc2nc(-c3ccco3)c(Cc3ccccc3)n2c1	CSN inh 35.9 (no result: Bfl-1 A1 inh, LANA-H2A inh, EBNA-1 inhibitor, ZTA DNA inh)
CCn1c2ccccc2c2cc(NC(=O)N3CCCCC3)ccc21	none (no result: Bfl-1 A1 inh, LANA-H2A inh, EBNA-1 inhibitor, ZTA DNA inh)
CCOC(=O)c1sc(N)c(C#N)c1COC(=O)CNC(=O)c1ccccc1	HNF4A DNA FP 74, CSN inh 41
c1ccc(COc2cccc(-c3cc4nc(NCCCn5ccnc5)ccn4n3)c2)cc1	none (no result: Bfl-1 A1 inh, LANA-H2A inh, EBNA-1 inhibitor, ZTA DNA inh)
CCN1C(=O)/C(=C/C=C2/CCCN2C)OC1=S	HNF4A DNA FP 88
Cc1ccc(/C=C/S(=O)(=O)NCCC(=O)NCc2ccc(F)cc2)cc1	none (no result: EBNA-1 inhibitor)
CCCC1(c2ccccc2)NC(=O)N(CCN2C(=O)c3ccccc3C2=O)C1=O (stereo not drawn)	none
CCOC(=O)c1ccc(NC(=O)NCCc2cnc[nH]2)cc1	none
COc1ccc(N2CCN(c3cncc(C)n3)CC2)cc1	none (no result: Bfl-1 A1 inh, LANA-H2A inh, EBNA-1 inhibitor, ZTA DNA inh)
Cn1c2c(c(=O)n(C)c1=O)C(C(F)(F)F)(C(F)(F)F)N=C(CCC1CCCCC1)N2	CSN inh 53.7
CCN(CC)C(=O)Oc1ccc2oc(=O)cc(-c3cc4cccc(OC)c4o3)c2c1	none
CCn1c(SCC(=O)Nc2oc(-c3ccccc3)c(-c3ccccc3)c2C#N)nnc1-c1cc(OC)cc(OC)c1	CSN inh 70 (no result: Bfl-1 A1 inh, LANA-H2A inh)
O=C(CN(C(=O)CNC(=O)c1ccco1)c1ccc(F)cc1)NC1CCCCC1	none
COc1ccc(N(CC(=O)NCc2ccc(F)cc2)C(=O)CCC(=O)Nc2ccccn2)cc1	none
CCS(=O)(=O)Nc1ccc(-c2nnc(SCC(=O)c3ccc(NC(C)=O)c(OC)c3)o2)cc1	CSN inh 45.8
O=C(CSc1nc(CCC2CCCC2)nc2ccccc12)NCc1ccc2c(c1)OCO2	LANA-H2A inh 15
Cc1ccc(/C=C/C2=Cc3c(sc(NC(=O)CSc4n[nH]c(N)n4)c3C#N)C(C)(C)C2)o1	EBNA-1 inhibitor 49 (no result: HNF4A DNA FP, CSN inh)
CCC(=O)Oc1ccc(C(=O)Nc2ccc3c(c2)C(=O)N(C2CCCCC2)C3=O)cc1	HNF4A DNA FP 38.7
O=C(NC(=S)NCc1ccccc1)C1CC1	LANA-H2A inh 16.1
O=C(NCCC1=CCCCC1)C1CCC(CNc2c(N3CCCC3)c(=O)c2=O)CC1 (stereo not drawn)	HNF4A DNA FP 29
Cc1cc(O)c(CN(C)C)c2c1C(=O)/C(=C/c1ccco1)O2	none
CCCn1nc(-c2ccccc2)c2nc3ccccc3nc21	none (no result: HNF4A DNA FP, CSN inh)
